The text below walks through data of the RNAGym collection of RNA variant scans (doi:10.1126/science.aae0568).

Variants at the floor of the assay were thinned out. Where only a bound is given, the exact number is not on record here.

B1: tRNA (parent)
chain: GUUCCGUUGGCGUAAUGGUAACGCGUCUCCCUCCUAAGGAGAAGACUGCGGGUUCGAGUCCCGUACGGAACG

The variants in this data set derive from B1. Kind of data set: yeast fitness relative to wild type (ratio to wild type); higher = fitter; tRNA-Arg(CCU), competitive growth, 37 C, YPD. In short, it runs like this:
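Variants of the tRNA-Arg(CCU) gene, chemically synthesised with a 3% per-site mutation rate at 69 sites, were placed at the native genomic locus in Saccharomyces cerevisiae. The pooled strains were competed in YPD at 37°C for 24 hours in six parallel replicates. Gene amplicons from the start population and from each end population were read by 100-nucleotide paired-end sequencing. Darwinian fitness relative to wild type came from changes in genotype frequencies; genotypes needed ≥ 100 starting reads, and estimates < 0.5 were set to 0.5.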
In the case of GAUCCGUAGGCGUAAUGGUAACGCGUCUCCCUCAUAAGGAGAAGACUGCGGGUUCGAGUCCCGUUCGGAACG, the yeast fitness is ≤ 0.5.

For GAUCCGUUGCCGUAAUGGUAACGCGUGUCCCUCCUAAGUAGAAGACUGCCGGUUCGAAUCCCGUACGGAACG, the yeast fitness is ≤ 0.5. As to GAUCCGUUGGCGUAAUGGUAACGCCUCUCCCUCCUAAGGAGAAGACUGCGGGUUCGAGUCCCGUACGGAGCG, the yeast fitness came out at 0.568. As for GAACCGUUGGCGUAAUGGUAACGCGUCUCCCUCCUAAGGAGAAGACUGCGGGUUCGAGUCCCCUACGGAACG, the yeast fitness was ≤ 0.5.

With GAUCCGUUGGCGAAAUGGUCACGCGUCUCCCUCCUAAGGAGAACACUGCGGGUUCGAGUCCCGUAUGGAACG, the yeast fitness is ≤ 0.5. GAUCCGUUGGCGUAAUGGUAACCCGUUUCCGUCCUAAGGAGCAGACUGCGGGUUCGAGUCUCGUACGGAACG: the yeast fitness was ≤ 0.5. Take GAUCCGUUGGCGUAAUGGUAACGCGUCUCCCUCCUAAGCAGAAGACUGCGGGUUCGAGUCCCGUACGGAGCG: the yeast fitness is ≤ 0.5. With GAUCCGUUGGCGUAAUGGUAACGCGUCUCCCUCCUAAGGACAAGACUGCCGGUUCGAGUCCCGUACGGAACG, the yeast fitness was ≤ 0.5. Regarding GAUCCGUUGGCGUAACGGUAACGCGUCUCCCUCCUAAGGAGAAGCCUGCGGGUUCGAGUCCCGUACGGAACG, the yeast fitness worked out at 0.651. For the variant GAUCCGUCGGCGUAAUGGUAACACGUCUGCCUCCUAAGGAGAAGACUGCGGGUUCGAGUCCCGUACGGAACG, the yeast fitness was ≤ 0.5. On to GAUCCGUUGGCGUAAUGGUAACGCGUCUCCCUCCUAAGGAGAAGACUGCGGGUUCGAGUCCCGUACUGAACG, for which the yeast fitness was determined as 0.824. With GAUCCGUUGGCGUAAUGGUAACGCGUCUCCCUCCUAACGAGAACACUGCGGGUUCGAGUCCCGUACGGUACG, the yeast fitness was ≤ 0.5. With GAUCCGUUGGCGUAAUGCUAACGCGUCUCCCUCCUAAGGAGAAGACUGCGGGUUCGAGUCCCGUACGGAACG, the yeast fitness amounted to 0.592. For the variant GAUCCGUUGGCGUAAUGGUAACGCGUCUCCCUCCUAAGGAGAAGACUCCAGGUUCGAGUCCCGUACGGAACG, the yeast fitness amounted to 0.732.

As to GAUCCGAUGGCGUAUUGGUAACGCGUCUCCCUCCUAAGGAGAAGACUGCGGGUUCAAGUCCCGUACGGAACG, the yeast fitness was ≤ 0.5. On to GAUCCGUUGGCGUAAUGGUAACACGUCUGCCUCCUAAGGAGAAGACUGUGGGUUCGAGUCCCGUACGGAACG, for which the yeast fitness came out at 0.575.

As to GAUCCGUUGGCAUAAUGGUACCGCGUCUCCCUCCUAAGGAGAAGACUGCGGGUUCGAGUCCCGUACGGAACG, the yeast fitness came to 0.515.

Take GAUCCGUUGGCGUAAUGGUAACGCGUCUCCCUCCUAAGGACAAGACUGCCGGUUCGAGUCCGGUAGGGAACG: the yeast fitness was ≤ 0.5. Consider GAUCCGUUGGCGUAAUGGUAACGCGUCUCCCUCCUAAGGACAAGACUGCGGGUUCGAGACACGUAUGCAACG, for which the yeast fitness is ≤ 0.5.

GAUCCGUUGGCGAAAUGGUAACGCGUCUCCCUCCGAAGGAGAAGACUGCGGGUUCGAGUCCCGUACGGAACG: the yeast fitness was ≤ 0.5.

Turning to GAUCCGUUGGCGUAACGGUAACGCGUCUCACUCCUAAGGAGACGACUGCGGGUUCGAGUCCCGUACGGAACG, the yeast fitness is ≤ 0.5.

Consider GAUCCGUUGGCGGAAUGGUAACGCGUCACCCUCCUUAGGAGAAGACUGCGGGUUCAAGUCCGGGACGGAACG, for which the yeast fitness is ≤ 0.5. As to GAGCCGUUGGCGUAAUGGUAACGCGUCUCCCUCUUAAGGAGAAGACUGCGGGUUCGAGUCCCGUACGGAACG, the yeast fitness is ≤ 0.5. As for GAUCCGUUGACGUAAUGGUAACGCGUCUCCCUCCCAAGGAGAAGACUGCGGGUUCGAGUCCCGUACGGAACG, the yeast fitness is ≤ 0.5.

As to GACCCGUUGGCGUAAUGCUAACGCGUCUGCCUCCUAAGGAGAAGACUGCGGGUACGAGUCCCGUACGGAACG, the yeast fitness was ≤ 0.5. In the case of GAUCCGUUGGCGUAAUGGUAACGCCUCUCCCUCCUAAGGAGAAGUCUGCGGGUUCGAGUCCCGUACGGAACG it was 0.585; in that of GAUCCGUUGGCCUAAUGGUAACGCGUCUCCCUCGUAAGGAGAAGACUGCGGGUUCGAGUCCCGUUCGGAACG, ≤ 0.5.

Regarding GAUCCGUAGGCGUAAUGGUAACGCGUCUCCCUUCUAAGGAGAUGACUGCGGGUUCGAGUCCCGUACGGAACG, the yeast fitness was ≤ 0.5. With GAUCCGUUGGCGGAAUGGUAACGCGUCACCCUCCUUAGGAGAAGUCUGCGGGUUCGGGUCCCGUACGGAACG, the yeast fitness worked out at 0.59. On to GAUCCGUUGGCGUAAUGGUAACGCGUCUCCCUCCUAAGGAGAAGACUACGGGUUCGAGUCCCGUACGGAACG, for which the yeast fitness amounted to 0.978. In the case of GAUCCGUUGGCGUAACGGUAACGCGUCACCCUCCUAAGGAGAAGACUGCAGGUUCGAGUCCCGUACGGAACG it was ≤ 0.5; in that of GACCCGUUGGCGUAAUGCUAACGCGUCUCCCUCCUAAGGAGAAGACUGCGGGUUCGAGUCCCGUACGGUACG, ≤ 0.5; in that of GAUCCGUUGGCGUAAUGGUAACGCGUCUCCCUCCUAACGAGAAGACUGCGGGUUCGAGUCCCGUACGGAACG, 0.635. As for GAUCCGCUGGCGUAAUGGUAACGCGUCUCCCUCCUAAGGAACAGACUGCCGGUUCGAGUCCCGUACGGAGCG, the yeast fitness is ≤ 0.5. As to GAACCGUUGGCGUAAUGGUAACGCGUCUCCCUCCUAAGGAGAAGACUGCGAGUUCGAGUCGCGUACGGAACG, the yeast fitness amounted to 0.513.

Turning to GAUCCGUCGGCGUAAUGGUAACGCGUCUCCCUCCUAAGGAGAAGACUGCGGGUUCGAGUCCCGUACGGAACG, the yeast fitness stood at 1.01. On to GAUCCGUAGGCGUAAUGGUAACGCGUCUCCCUCCUAAGGAGAAGACUGCGGGUUCGAGUCCCGUACGGAACG, for which the yeast fitness came out at 0.811.
